Measured values reported in ChEMBL document CHEMBL1130411, “The practical synthesis of a methylenebisphosphonate analogue of benzamide adenine dinucleotide: inhibition of human inosine monophosphate dehydrogenase (type I and II)” (J Med Chem, 1997).

Columns and labels:
[1] = test system: K562; assay: Inhibition of growth in human erythroleukemia K-562 cells (% of untreated control); format: functional
Method in brief: (§1)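 K562 cells in RPMI 1640 with 10% heat-inactivated calf serum, glutamine, penicillin/streptomycin; seeded at 5 × 10³ per mL, compound (with or without 30 µM guanosine) added at start. After 5 days, MTT added, 3 h at 37 °C; formazan dissolved in acidified 2-propanol, absorbance 550 nm. Triplicate points; IC50 for 50% growth inhibition averaged over four experiments.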

[2] = test system: K562; assay: Differentiation of K-562 cells at 15 uM with out coadministration of guanosine; format: functional, Homo sapiens
Method in brief: (§2)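 Human erythroleukemia K562 cells grown in RPMI 1640 with 10% heat-inactivated calf serum, glutamine and penicillin/streptomycin; incubated 5 days with compound, with or without 30 µM guanosine. Hemoglobin expression read by benzidine staining (0.1% benzidine in 0.25% H2O2, equal volume, 5 min, room temperature); 300-400 cells counted for % benzidine-positive. Duplicates; average of three experiments.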

[3] = test system: K562; assay: Differentiation of K-562 cells at 7.5 uM with coadministration of guanosine; format: functional, Homo sapiens; method in brief: as §2
[4] = test system: K562; assay: Differentiation of K-562 cells at 15 uM with coadministration of guanosine; format: functional, Homo sapiens; method in brief: as §2
[5] = test system: K562; assay: Differentiation of K-562 cells at 7.5 uM with out coadministration of guanosine; format: functional, Homo sapiens; method in brief: as §2
[6] = test system: K562; assay: Differentiation of K-562 cells at 60 uM with coadministration of guanosine; format: functional, Homo sapiens; method in brief: as §2
[7] = test system: K562; assay: Differentiation of K-562 cells at 120 uM with out coadministration of guanosine; format: functional, Homo sapiens; method in brief: as §2
[8] = test system: K562; assay: Tested for inhibition of growth in human erythroleukemia K-562 cells.; format: functional, cell-based; method in brief: as §1
[9] = test system: K562; assay: Differentiation of K-562 cells at 120 uM with coadministration of guanosine; format: functional, Homo sapiens; method in brief: as §2
[10] = test system: K562; assay: Differentiation of K-562 cells at 60 uM with out coadministration of guanosine; format: functional, Homo sapiens; method in brief: as §2
[11] = test system: K562; assay: Differentiation of K-562 cells at 30 uM with coadministration of guanosine; format: functional, Homo sapiens; method in brief: as §2
[12] = test system: K562; assay: Differentiation of K-562 cells at 30 uM with out coadministration of guanosine; format: functional, Homo sapiens; method in brief: as §2
[13] = test system: K562; assay: Differentiation of K-562 cells at 19 uM with out coadministration of guanosine; format: functional, Homo sapiens; method in brief: as §2
[14] = test system: K562; assay: Differentiation of K-562 cells at 3.8 uM with coadministration of guanosine; format: functional, Homo sapiens; method in brief: as §2
[15] = test system: K562; assay: Differentiation of K-562 cells at 19 uM with coadministration of guanosine; format: functional, Homo sapiens; method in brief: as §2
[16] = test system: K562; assay: Differentiation of K-562 cells at 3.8 uM with out coadministration of guanosine; format: functional, Homo sapiens; method in brief: as §2

Structure (SMILES): NC(=O)c1csc([C@H]2O[C@@H](COP(=O)(O)OP(=O)(O)OC[C@H]3O[C@@H](n4cnc5c(N)ncnc54)[C@H](O)[C@@H]3O)[C@H](O)[C@@H]2O)n1
- Growth inhibition (% of untreated control) [1]: 80%
- Benzidine positive cells [2]: 70%
- Benzidine positive cells [3]: 15%
- Benzidine positive cells [4]: 30%
- Benzidine positive cells [5]: 50%

Structure (SMILES): NC(=O)c1cccc([C@@H]2O[C@H](COP(=O)(O)CP(=O)(O)OC[C@@H]3O[C@H](n4cnc5c(N)ncnc54)[C@@H](O)[C@H]3O)[C@@H](O)[C@H]2O)c1
- Growth inhibition (% of untreated control) [1]: 90%
- Benzidine positive cells [6]: 15%
- Benzidine positive cells [7]: 75%
- IC50 [8]: 60 µM
- Benzidine positive cells [9]: 17%
- Benzidine positive cells [10]: 45%

Structure (SMILES): NC(=O)c1csc([C@@H]2O[C@H](COP(=O)(O)CP(=O)(O)OC[C@@H]3O[C@H](n4cnc5c(N)ncnc54)[C@@H](O)[C@H]3O)[C@@H](O)[C@H]2O)n1
- Growth inhibition (% of untreated control) [1]: 90%
- Benzidine positive cells [2]: 34%
- Benzidine positive cells [11]: 30%
- Benzidine positive cells [4]: 23%
- Benzidine positive cells [12]: 85%

Structure (SMILES): NC(=O)c1csc([C@@H]2O[C@H](CO)[C@@H](O)[C@H]2O)n1 [TIAZOFURIN]
- Growth inhibition (% of untreated control) [1]: 90%
- Benzidine positive cells [13]: 80%
- Benzidine positive cells [14]: 12%
- Benzidine positive cells [15]: 40%
- Benzidine positive cells [16]: 36%
